# Test results from ChEMBL document CHEMBL1275590, “Novel arylimidamides for treatment of visceral leishmaniasis” (Antimicrob Agents Chemother, 2010).
# Active and inactive are the calls of the source.
# Legend:
# [1] = Drug level in Swiss Webster mouse liver at 5 mg/kg, iv after 2 hrs by HPLC/UV analysis; conditions: read-out: Drug uptake
# [2] = Induction of mutagenicity in Salmonella serovar Typhimurium TA 100 assessed as number of revertant colonies at 10 ug by Ames assay in presence of Aroclor 1254-induced rat liver S9 metabolic activation system; type: toxicity, subcellular, Salmonella enterica subsp. enterica serovar Typhimurium
# Outline: (§1)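 Ames plate incorporation with S. Typhimurium TA98 and TA100, with or without Aroclor 1254-induced rat liver S9 (10% vol/vol). Compound was dissolved in sterile water and serially diluted to 1–500 μg/plate. Positive controls were 2-nitrofluorene and sodium azide without S9, and 2-aminoanthracene with S9; sterile water and DMSO served as vehicles. Revertant colonies and background lawn were scored. A mutagen was defined as a mean revertant count at least 2-fold over solvent control. Single experiment.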
# [3] = Induction of mutagenicity in Salmonella serovar Typhimurium TA 100 assessed as number of revertant colonies at 50 ug by Ames assay in presence of Aroclor 1254-induced rat liver S9 metabolic activation system; type: toxicity, subcellular, Salmonella enterica subsp. enterica serovar Typhimurium
# Outline: as §1
# Mus musculus [4] = assay: Renal toxicity in BALB/c mouse assessed as phosphorus level in serum at 30 mg/kg/day, iv administered for five days (Rvb= 6.1 mg/dl); type: organism-based; design: route intravenous; conditions: in vivo
# Outline: (§2)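 Female BALB/c mice (n = 5 per dose), dosed once daily for 5 consecutive days p.o. (20 ml/kg) or i.v. (10 ml/kg) with compound in sterile water, prepared fresh daily under yellow light. Vehicle controls n = 5 per route. Clinical observations, body weights, serum chemistry and hematology on day 6 before necropsy; histopathology of formalin-fixed tissues. Chemistry analysed by one-way ANOVA with Dunnett's posttest.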
# [5] = Induction of mutagenicity in Salmonella serovar Typhimurium TA 98 assessed as number of revertant colonies at 1 ug by Ames assay in presence of Aroclor 1254-induced rat liver S9 metabolic activation system; type: toxicity, subcellular, Salmonella enterica subsp. enterica serovar Typhimurium
# Outline: as §1
# Leishmania donovani [6] = assay: Antileishmanial activity against Leishmania donovani WR378 infected in golden Syrian hamster assessed as reduction in bone marrow parasitemia at 100 mg/kg/day, po administered for five days; type: functional; conditions: 120 h
# Outline: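 11-day golden hamster VL model adapted from an 8-day method, using L. donovani WR378 metacyclic promastigotes. Dosing was oral, once daily for 5 days. Animals were euthanized on day 11 post-infection. Liver, spleen and femoral bone marrow (flushed with Schneider's medium) were harvested.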
# Leishmania donovani [7] = assay: Antileishmanial activity against Leishmania donovani promastigotes in po dosed BALB/c mouse assessed as inhibition of liver parasitemia; type: functional, organism-based
# Outline: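 Murine VL model in L. donovani-infected mice. Compounds were dissolved in water and given i.p. or p.o. once daily for 5 days (4 days for one i.p. regimen). Liver parasitemia was compared with untreated controls by unpaired Student's t test, P ≤ 0.05.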
# Mus musculus [8] = assay: Volume of distribution in Swiss Webster mouse at 70 mg/kg, po by HPLC-MS/MS analysis; type: ADME, organism-based; design: dose 70 mg/kg, route oral; conditions: in vivo
# Outline: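 Male Swiss Webster mice (n = 3 per time point) got a single oral gavage dose in sterile water, 5 ml/kg. The 5 mM formulation was a clear solution; the 20 and 40 mM formulations were gelatinous. Terminal blood was collected from 5 min to 72 h postdose, and plasma was analysed by HPLC-MS/MS. Volume of distribution came from noncompartmental analysis.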
# [9] = Induction of mutagenicity in Salmonella serovar Typhimurium TA 100 assessed as number of revertant colonies at 10 ug by Ames assay; type: toxicity, Salmonella enterica subsp. enterica serovar Typhimurium; conditions: in vivo
# Outline: as §1
# [10] = Drug level in Swiss Webster mouse spleen at 70 mg/kg, po after 2 hrs by HPLC/UV analysis; conditions: read-out: Drug uptake
# Mus musculus [11] = assay: Toxicity in BALB/c mouse assessed as decrease in body weight at 150 mg/kg/day, po administered for five days; type: organism-based; design: route oral; conditions: in vivo
# Outline: as §2
# [12] = AUC (0 to infinity) in Swiss Webster mouse at 4.9 mg/kg, iv by HPLC-MS/MS analysis; type: ADME, organism-based; design: time infinity, dose 4.9 mg/kg, route intravenous; conditions: plasma
# Outline: (§3)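 Male Swiss Webster mice, n = 3 per time point. For i.v., the compound was dissolved in sterile water, diluted 1:1 with 2× saline, and given as a tail-vein bolus over ~10–20 s. For p.o., it was given by gavage in sterile water. Dose volume was 5 ml/kg. Terminal plasma was taken from 5 min to 72 h and measured by HPLC-MS/MS (calibration 2.5–10,000 nM). Parameters came from noncompartmental analysis.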
# [13] = Half life in Swiss Webster mouse at 4.9 mg/kg, iv by HPLC-MS/MS analysis; type: ADME, organism-based; design: dose 4.9 mg/kg, route intravenous; conditions: in vivo
# Outline: as §3
# Mus musculus [14] = assay: Toxicity in BALB/c mouse assessed as decrease in liver weight at 150 mg/kg/day, po administered for five days; type: organism-based; design: route oral; conditions: in vivo
# Outline: as §2
# Mus musculus [15] = assay: Renal toxicity in BALB/c mouse assessed as blood urea nitrogen level in serum at 10 mg/kg/day, iv administered for five days (Rvb= 20 mg/dl); type: organism-based; design: route intravenous; conditions: in vivo
# Outline: as §2
# Mus musculus [16] = assay: Toxicity in BALB/c mouse assessed as tremor at 50 mg/kg/day, ip administered for five days; type: organism-based; design: route intraperitoneal; conditions: in vivo
# Outline: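 Acute overt toxicity was checked in uninfected female BALB/c mice before the efficacy work. Compounds were given intraperitoneally once daily for 5 days, and mice were watched for clinical signs such as ruffled fur, hypoactivity, tremors, ataxia and startle, and for survival.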
# Mus musculus [17] = assay: Toxicity in BALB/c mouse at 25 mg/kg/day, po administered for five days; type: organism-based; design: route oral; conditions: in vivo
# Mus musculus [18] = assay: Hepatotoxicity in BALB/c mouse assessed as AST level in serum at 150 mg/kg/day, po administered for five days (Rvb= 70 U/L); type: toxicity, organism-based; design: route oral; conditions: in vivo
# [19] = Oral bioavailability in Swiss Webster mouse at 131 mg/kg by HPLC-MS/MS analysis; type: ADME, organism-based; conditions: in vivo
# Outline: (§4)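 Male Swiss Webster mice (n = 3 per time point), single dose by oral gavage (sterile water solution) or tail-vein bolus i.v. (water diluted 1:1 with 2× saline, over ~10–20 s); dose volume 5 ml/kg. Terminal blood sampled from 5 min to 72 h postdose; plasma quantified by HPLC-MS/MS (positive-ion SRM). Noncompartmental analysis gave Cmax, Tmax, AUC0-∞, CL, Vss; bioavailability from p.o. versus i.v. exposure.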
# Mus musculus [20] = assay: Toxicity in BALB/c mouse assessed as gastric inflammation at 150 mg/kg/day, po; type: organism-based, Stomach; design: route oral; conditions: in vivo
# Mus musculus [21] = assay: AUC (0 to infinity) in Swiss Webster mouse at 131 mg/kg, po by HPLC-MS/MS analysis; type: ADME, organism-based, Plasma; design: dose 131 mg/kg, route oral, time infinity; conditions: in vivo
# Outline: as §3
# Mus musculus [22] = assay: Toxicity in BALB/c mouse assessed as occurrence of tremor at 10 mg/kg/day, iv administered for five days measured on day 2; type: organism-based; design: route intravenous; conditions: in vivo
# Outline: as §2
# [23] = Tmax in Swiss Webster mouse at 1 mg/kg, iv by HPLC-MS/MS analysis; type: ADME, organism-based; design: dose 1 mg/kg, route intravenous; conditions: in vivo
# Outline: as §4
# [24] = Tmax in Swiss Webster mouse at 131 mg/kg, po by HPLC-MS/MS analysis; type: ADME, organism-based; design: dose 131 mg/kg, route oral; conditions: in vivo
# Outline: as §4
# Mus musculus [25] = assay: Toxicity in BALB/c mouse assessed as splenic lymphoid depletion at 150 mg/kg/day, po; type: organism-based; design: route oral; conditions: in vivo
# Outline: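 Five-day repeat-dose study in female BALB/c mice (n = 5 per dose level): oral dosing once daily for five consecutive days in sterile water prepared fresh daily under yellow light, 20 ml/kg. Vehicle controls received sterile water only. Clinical observations and body weights were recorded, with blood for hematology and serum chemistry taken on day 6 before necropsy. A veterinary pathologist examined formalin-fixed tissues.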
# Mus musculus [26] = assay: Toxicity in BALB/c mouse assessed as ataxia at 100 mg/kg/day, ip after second dose; type: organism-based; design: route intraperitoneal; conditions: in vivo
structure (smiles),measurement,setting,value
CC(C)Oc1cc(NC(=N)c2ccccn2)ccc1-c1ccc(-c2ccc(NC(=N)c3ccccn3)cc2OC(C)C)o1,concentration at 2 h,[1],18.7 µM
same,Activity,[2],148
same,Activity,[3],135
same,Activity,Mus musculus [4],7.6 mg/dL
same,Activity,[5],43
same,inhibition in vivo at 100 mg/kg/day,Leishmania donovani [6],92%
same,Activity,Leishmania donovani [7],Active
same,Vd,Mus musculus [8],54 L/kg
same,Activity,[9],148
same,concentration at 2 h,[10],43.1 µM
CCOc1cc(NC(=N)c2ccccn2)ccc1-c1ccc(-c2ccc(NC(=N)c3ccccn3)cc2OCC)o1,Activity,Mus musculus [11],Toxic
same,AUC(0-inf),[12],4.5 µM·h
same,half-life,[13],1080 min
same,Activity,Mus musculus [14],Toxic
same,Activity,Mus musculus [15],24 mg/dL
same,Activity,Mus musculus [16],Toxic
same,Activity,Mus musculus [17],Non-toxic
same,Activity,Mus musculus [18],770 U/L
same,bioavailability,[19],25%
same,Activity,Mus musculus [20],Toxic
same,AUC,Mus musculus [21],30 µM·h
same,Activity,Mus musculus [22],Toxic
same,Tmax,[23],5 min
same,Tmax,[24],2 h
same,Activity,Mus musculus [25],Toxic
same,Activity,Mus musculus [26],Toxic
